SR-BI uptake up = activators of SR-BI mediated DiI-HDL uptake, primary screen, ldlA[mSR-BI] CHO cells, DiI fluorescence. 3 h; 100 = double the neutral-control signal. activation, % at 12.5 µM. 320,000 tested, 0.096% active;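 active means mean replicate activation of at least 60% and every replicate at or above 60%; inconclusive means mean or all-replicate condition met, but not both; inactive means mean below 60% and not all replicates reaching 60%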;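 further: 0% = median plate neutral-control signal and 100% = twice that signal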
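Assay system: LDL receptor-deficient CHO ldlA cells overexpressing murine SR-BI / Medium: BSA-supplemented, HEPES-buffered Ham's F12, pH 7.4 / Probe or stimulus: DiI-labelled HDL at 10 µg/mL final / Timing: compound with DiI-HDL co-incubation, 3 h at 37 °C / Technique: bottom-read cell fluorescence after medium removal, ex 550/em 595 nm / Measure: HDL uptake via cellular fluorescence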
SR-BI DiI inh = inhibitors of SR-BI mediated HDL lipid uptake, primary screen, ldlA[mSR-BI] cells, fluorescence, single point; ldlA[mSR-BI] CHO cells, DiI-HDL uptake fluorescence, 3 h; 320,000 tested, 0.96% active; Scavenger receptor class B member 1 (Mus musculus), Q61009; AID 488896, 2010; inhibition, % at 12.5 µM;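 active means mean replicate inhibition of at least 70% and a set share of replicates each scoring 70 or more; inconclusive means meets just one of the two criteria; inactive means fails both criteria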;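 further: 0% = median of neutral control wells and 100% = median of positive control wells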
Target sequence (Q61009 whole entry, looked up): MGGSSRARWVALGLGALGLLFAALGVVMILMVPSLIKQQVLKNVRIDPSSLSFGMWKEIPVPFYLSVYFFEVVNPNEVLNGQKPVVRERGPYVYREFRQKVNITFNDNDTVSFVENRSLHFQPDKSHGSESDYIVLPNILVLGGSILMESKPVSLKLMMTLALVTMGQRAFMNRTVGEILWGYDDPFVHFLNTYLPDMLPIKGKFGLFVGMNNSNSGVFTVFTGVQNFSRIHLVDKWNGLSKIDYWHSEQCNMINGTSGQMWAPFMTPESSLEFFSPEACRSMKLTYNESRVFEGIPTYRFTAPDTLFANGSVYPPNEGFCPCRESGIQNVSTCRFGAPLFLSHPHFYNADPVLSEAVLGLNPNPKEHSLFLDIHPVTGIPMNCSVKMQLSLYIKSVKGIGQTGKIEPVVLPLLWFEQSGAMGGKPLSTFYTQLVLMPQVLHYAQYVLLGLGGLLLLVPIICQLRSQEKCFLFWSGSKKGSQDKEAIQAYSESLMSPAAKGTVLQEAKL
CDK5 inh = inhibitors of human CDK5/p35 kinase, primary screen, biochemical, single concentration; Recombinant CDK5/p35, ADP-Glo luminescence, 60 min; inhibition, % at 10 µM; 330,000 tested, 0.01% active;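 active means highest replicate inhibition of at least 50% and at least 75% of replicates reaching 50%; inconclusive means only one of the two criteria met; inactive means both criteria failed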;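 further: plate controls were DMSO neutral control for no effect and GW8510 at 10 µM for full effect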
dFosB activator = activators of delta FosB homodimer, primary screen, biochemical, fluorescence polarization, TAMRA-CDK5 oligo, single point; 340,000 tested, 0.99% active; AID 493131, 2011; activation, % at 25 µM; Protein FosB (Mus musculus), P13346; purified delta FosB; percent of positive-control signal above neutral wells;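 active means mean activation above about 17%, with every replicate also reaching it, limit read from the data, passing the limit was not always enough; inconclusive means only one of the two conditions met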
DiI quencher = quenches DiI-HDL fluorescence, an SR-BI assay artifact; cell-free DiI-HDL fluorescence quenching, 30 min; AID 540326; AC50, µM (top dose mostly 35 µM), inactives show at the highest dose activity change, negative = quenching; shares compounds with SR-BI DiI inh; 470 tested, 20% active;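 active means quenching, a falling signal, with AC50 below a set limit tied to the top valid dose, actives reach about 32 µM in these data; inconclusive means no clear call, values can overlap the other calls; inactive means rising signal, and the rest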
* = called active by the depositor. Shown are actives, neighbours in structure and some others; about 2% of the full set was active somewhere.

How did COC(=O)C1C(=O)c2c([nH]c(C(=O)OC3CCCC3C)c2C)CC1C (stereo not drawn) do in these assays?
SR-BI uptake up: -36.7; SR-BI DiI inh: 36.7; CDK5 inh: 1.5; dFosB activator: -13.5; DiI quencher: -0.8%

Results for CCC(C)C1/C=C\CC(NC(=O)OCC2c3ccccc3-c3ccccc32)CC(=O)N1Cc1ccccc1 (stereo not drawn) ?
SR-BI uptake up: -74.5; SR-BI DiI inh: 74.5*; CDK5 inh: 0.1; dFosB activator: -13.6; DiI quencher: -2.4%

What do the screens show for `CC(C)CN1CC(C)C(=O)NC1=S` (stereo not drawn)?
SR-BI uptake up: -11.8; SR-BI DiI inh: 11.8; CDK5 inh: -0.5; dFosB activator: 3.2

How did O=C1NCCOC(=O)[C@H](Cc2ccc(F)cc2)C/C=C\C[C@@H]1CC(=O)N(CCO)Cc1ccccc1 do in these assays?
SR-BI uptake up: 8.9; SR-BI DiI inh: -8.8; CDK5 inh: 0.5; dFosB activator: -2.0; DiI quencher: -3.4%

How did Cc1cc(CN(C)C(=O)C2CCC(=O)N(CCc3cccc(F)c3)C2)on1 (stereo not drawn) do in these assays?
SR-BI uptake up: 12.5; SR-BI DiI inh: -12.5; CDK5 inh: 1.0; dFosB activator: -1.0; DiI quencher: -5.7%

Results for CCOc1ccccc1CNS(=O)(=O)c1cnc[nH]1 ?
SR-BI DiI inh: 9.4; CDK5 inh: 0.5; dFosB activator: 1.3

What do the screens show for `N#Cc1ccc(C(=O)N2CCC3CC2c2cc(-c4ccccc4)ccc23)cc1` (stereo not drawn)?
SR-BI uptake up: -5.2; SR-BI DiI inh: 5.2; CDK5 inh: 2.3; dFosB activator: 1.3; DiI quencher: -3.4%

What do the screens show for `O=C(CCn1c(=O)c2ccccc2n(Cc2cccnc2)c1=O)NCc1ccc2c(c1)OCO2`?
SR-BI uptake up: 39.5; SR-BI DiI inh: -39.5; CDK5 inh: -1.8; dFosB activator: -4.8

How did Cc1nc2c(o1)C(=O)c1ccccc1C2=Nc1ccccc1 do in these assays?
SR-BI uptake up: -8.8; SR-BI DiI inh: 8.8; CDK5 inh: -2.3; dFosB activator: -4.8

Results for COc1ccc(-c2nnc(SCC(=O)Nc3ncc(C(F)(F)F)cc3Cl)n2CC(C)C)cc1 ?
SR-BI uptake up: -25.0; SR-BI DiI inh: 25.0; CDK5 inh: -1.4; dFosB activator: -7.1; DiI quencher: -5.6%

How did Cc1cccnc1NC(=O)C(c1ccccc1)c1ccccc1 do in these assays?
SR-BI uptake up: 13.4; SR-BI DiI inh: -13.4; CDK5 inh: 1.3; dFosB activator: -9.3

Results for N#Cc1ccc(CN2CCN(C(=O)c3ccc(S(=O)(=O)NCc4ccco4)cc3)CC2)cc1 ?
SR-BI uptake up: -71.7; SR-BI DiI inh: inconclusive; CDK5 inh: -3.4; dFosB activator: -6.4; DiI quencher: 0.0%

What do the screens show for `O=C(Nc1cccnc1)c1cc(-c2ccc(Cl)cc2)on1`?
CDK5 inh: -0.1; dFosB activator: 14.1

What do the screens show for `COc1ccc(CNC(=O)CN2CCN(S(=O)(=O)c3c(C)c(C)cc(C)c3C)CC2)cc1OC`?
SR-BI uptake up: -55.7; SR-BI DiI inh: 55.7; CDK5 inh: 0.6; dFosB activator: 0.5

Results for Cc1ccc(C(=O)N2CCN(c3ccc([N+](=O)[O-])cc3)CC2)o1 ?
CDK5 inh: 0.8; dFosB activator: -8.7

Results for CCOc1ccc2c(c1)-c1c(ssc1=S)C(C)(C)N2C(=O)c1ccco1 ?
SR-BI uptake up: -73.5; SR-BI DiI inh: 73.5*; CDK5 inh: -2.0; dFosB activator: -4.1; DiI quencher: 30.7µM*

What do the screens show for `O=C(/C=C/c1ccco1)Nc1cccc(NC(=O)/C=C/c2ccco2)n1`?
SR-BI uptake up: -8.4; SR-BI DiI inh: 8.4; CDK5 inh: -0.5; dFosB activator: -18.3; DiI quencher: -6.0%

What do the screens show for `O=C(Nc1cccc(S(=O)(=O)N2CCOCC2)c1)C1CCN(S(=O)(=O)c2ccccc2)CC1`?
SR-BI uptake up: -76.1; SR-BI DiI inh: inconclusive; CDK5 inh: -0.1; dFosB activator: -8.2; DiI quencher: 6.0%

Results for COc1cc(NC(=O)c2ccco2)c(OC)cc1NC(=O)Nc1ccc(Cl)cc1 ?
SR-BI uptake up: -100.0; SR-BI DiI inh: 100.0*; CDK5 inh: -3.4; dFosB activator: 14.3; DiI quencher: 5.08µM*

What do the screens show for `COc1cccc(-c2csc(N3CCN(C(=O)NC45CC6CC(CC(C6)C4)C5)CC3)n2)c1`?
SR-BI uptake up: 17.2; SR-BI DiI inh: -17.2; CDK5 inh: -1.3; dFosB activator: -17.9; DiI quencher: -6.1%

What do the screens show for `O=C(N[C@@H]1C/C=C\C[C@@H](CC(=O)N(CCO)Cc2ccccc2)C(=O)NCCOC1=O)OCC1c2ccccc2-c2ccccc21`?
SR-BI uptake up: -78.0; SR-BI DiI inh: 78.0*; CDK5 inh: -0.3; dFosB activator: -0.2; DiI quencher: -8.6%

How did CN(Cc1ccc(Br)cc1)CC(O)COc1cccc(Br)c1 (stereo not drawn) do in these assays?
SR-BI uptake up: 22.7; SR-BI DiI inh: -22.7; CDK5 inh: 0.1; dFosB activator: -3.3

Results for Cc1ccc(NC(=O)CCC(=O)NNS(=O)(=O)c2ccc(Cl)cc2)cc1C ?
SR-BI uptake up: 1.6; SR-BI DiI inh: -1.6; CDK5 inh: -0.1; dFosB activator: 6.4

Results for Cc1nc2c(cnn2-c2ccccc2Cl)c(=O)n1-c1ccc(N2CCC(C)CC2)cc1 ?
SR-BI uptake up: -72.4; SR-BI DiI inh: 72.4*; CDK5 inh: 0.7; dFosB activator: -7.0; DiI quencher: -11.9%

Results for N/C(=N\OC(=O)COc1ccc(Cl)cc1)c1cccnc1 ?
SR-BI uptake up: 15.2; SR-BI DiI inh: -15.2; CDK5 inh: 1.0; dFosB activator: -0.7

What do the screens show for `CC(=O)Nc1nc(-c2ccccc2)nc(-c2ccccc2OC(C)=O)n1`?
SR-BI uptake up: -75.4; SR-BI DiI inh: inconclusive; CDK5 inh: 1.3; dFosB activator: -25.9; DiI quencher: 4.3%

How did COc1cccc(-c2csc(N3CCN(C(=S)Nc4cccc(C)c4)CC3)n2)c1 do in these assays?
SR-BI uptake up: -90.1; SR-BI DiI inh: 90.1*; CDK5 inh: 2.0; dFosB activator: -15.0; DiI quencher: -9.8%

Results for CCOC(=O)C1CNc2cc(S(=O)(=O)CC)ccc2O1 (stereo not drawn) ?
SR-BI uptake up: -12.1; SR-BI DiI inh: 12.1; CDK5 inh: -0.3; dFosB activator: -2.9

What do the screens show for `Clc1ccc(Cn2nnc(-c3ccc(N4CCOCC4)cc3)n2)cc1`?
SR-BI uptake up: -83.5; SR-BI DiI inh: 83.5*; CDK5 inh: 0.0; dFosB activator: 0.4; DiI quencher: -5.7%

Results for Cc1ccc(NC(=O)CSc2nnc([C@H](C)NC(=O)OC(C)(C)C)o2)c(C)c1 ?
SR-BI uptake up: -73.0; SR-BI DiI inh: 73.0*; CDK5 inh: 0.2; dFosB activator: -7.2; DiI quencher: 0.2%

Results for CCn1c(SCC(=O)Nc2ncc(C(F)(F)F)cc2Cl)nnc1-c1cccc(C)c1 ?
SR-BI uptake up: 25.7; SR-BI DiI inh: -25.7; CDK5 inh: -1.0; dFosB activator: -11.7

Assay outcomes (PubChem BioAssay)
